Data as given in article PMC7574157 (Investigational new drugs, 2016).

Legend:
patients [1] = settings: cited from earlier work
Population PK analysis = assay type: in vivo, human
Method in brief: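 Oral dosing; patients fasted 1 h before and 2 h after. Sparse plasma samples were taken pre-dose and 1–3 h post-dose on days 29, 43 and 99, with richer sampling on the intermittent schedule. Two-compartment model with first-order absorption and elimination, fitted by first-order conditional estimation with interaction. It estimated clearance, intercompartment clearance, central/peripheral volumes, absorption rate, inter-subject variability and residual error, and explored covariates.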

patients [2] = settings: cited from earlier work; remark: listed apart in the source
[3] = GSK458 as mono-therapy, estimate (SD)

Compound: COc1ncc(-c2ccc3nccc(-c4ccnnc4)c3c2)cc1NS(=O)(=O)c1ccc(F)cc1F [GSK458]
- Most frequently reported treatment-related adverse events, single agent (patients [1]): diarrhea, fatigue, nausea, decreased appetite, vomiting, and hyerpglycemia
- Maximum tolerated dose (MTD), single agent (patients [1]; once daily): 2.5 mg
- Clearance, CL/F (Population PK analysis; [3]): 3.88 (1.9) L/h
- Volume of central compartment Vc/F (Population PK analysis; [3]): 17.81 (17.4) L
- Volume of peripheral compartment Vp/F (Population PK analysis; [3]): 54.67 (48.7) L
- Vd (Population PK analysis; human, in vivo, oral): 8.95 L
- clearance (Population PK analysis; human, in vivo, oral): 54.2 mL/min
- PK of GSK458 alone versus in combination with trametinib (post hoc estimates) (Population PK analysis; in vivo): No significant difference was observed
- Inter-compartment clearance (Population PK analysis; population PK model of GSK458): 2.71 L/h
- Inter-individual variability on central volume (Population PK analysis; population PK model of GSK458): ~97%
- Inter-individual variability on clearance (Population PK analysis; population PK model of GSK458): approximately 53%
- Peripheral volume of distribution (Population PK analysis; population PK model of GSK458): 38.4 L

Compound: CC(=O)Nc1cccc(-n2c(=O)n(C3CC3)c(=O)c3c(Nc4ccc(I)cc4F)n(C)c(=O)c(C)c32)c1 [trametinib]
- Most frequently reported treatment-related toxicities, single agent (patients [2]): rash or acneiform dermatitis, diarrhea, fatigue, nausea, and vomiting
- Plasma half-life (patients [2]; no reference given): five days
- Recommended phase II dose (RP2D), single agent (patients [2]; once daily): 2 mg
